Source: article PMC3034256 (Chemistry & biology, 2011)
Where “and” joins values, the source holds several entries; their conditions need not be identical. Equal values may be shown once.

How the values were obtained:
SHP2 = molecular target: T1, SHP2 (Homo sapiens, UniProt Q06124); assay: PTP-catalyzed pNPP hydrolysis, SHP2; type: biochemical
T1 sequence (Q06124 262-528): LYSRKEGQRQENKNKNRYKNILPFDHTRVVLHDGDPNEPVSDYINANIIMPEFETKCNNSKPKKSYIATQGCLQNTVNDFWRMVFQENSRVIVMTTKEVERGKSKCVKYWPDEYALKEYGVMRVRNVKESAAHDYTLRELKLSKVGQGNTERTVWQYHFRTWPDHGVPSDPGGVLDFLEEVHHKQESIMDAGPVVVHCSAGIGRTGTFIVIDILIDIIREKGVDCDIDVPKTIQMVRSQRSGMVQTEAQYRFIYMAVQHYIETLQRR
Outline: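 The SHP2 catalytic domain (residues 262–528) hydrolysed pNPP at 25 °C, pH 7.0 (50 mM 3,3-dimethylglutarate, 1 mM EDTA, ionic strength 0.15 M). Single-point screening used 10 µM final test compound. IC50 was measured at pNPP = Km by A405 after NaOH quench, fitted to AI/A0 = IC50/(IC50+[I]). For Ki and mode, initial rates at inhibitor 0–3 Ki and pNPP 0.2–5× apparent Km were fitted to kinetic equations.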

PTPα = PTPα (Homo sapiens, UniProt P18433); assay: PTP-catalyzed pNPP hydrolysis, PTPα; type: biochemical
Outline: (§1)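 pNPP hydrolysis was run at 25 °C in 50 mM 3,3-dimethylglutarate, pH 7.0, 1 mM EDTA, ionic strength 0.15 M (NaCl). pNPP was fixed at each enzyme's experimentally determined Km, and reactions were started with enzyme. They were quenched with NaOH and corrected with no-enzyme controls. p-Nitrophenol was read at 405 nm. IC50 was fitted from AI/A0 = IC50/(IC50+[I]).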

panel of PTPs = assay: Screen against a panel of PTPs at 10 µM; type: biochemical; conditions: 10 µM compound, pNPP, pH 7, 25 °C
Lyp = molecular target: T2, Lyp (Homo sapiens, UniProt Q9Y2R2); assay: PTP-catalyzed pNPP hydrolysis, Lyp; type: biochemical
T2 sequence (Q9Y2R2 1-807): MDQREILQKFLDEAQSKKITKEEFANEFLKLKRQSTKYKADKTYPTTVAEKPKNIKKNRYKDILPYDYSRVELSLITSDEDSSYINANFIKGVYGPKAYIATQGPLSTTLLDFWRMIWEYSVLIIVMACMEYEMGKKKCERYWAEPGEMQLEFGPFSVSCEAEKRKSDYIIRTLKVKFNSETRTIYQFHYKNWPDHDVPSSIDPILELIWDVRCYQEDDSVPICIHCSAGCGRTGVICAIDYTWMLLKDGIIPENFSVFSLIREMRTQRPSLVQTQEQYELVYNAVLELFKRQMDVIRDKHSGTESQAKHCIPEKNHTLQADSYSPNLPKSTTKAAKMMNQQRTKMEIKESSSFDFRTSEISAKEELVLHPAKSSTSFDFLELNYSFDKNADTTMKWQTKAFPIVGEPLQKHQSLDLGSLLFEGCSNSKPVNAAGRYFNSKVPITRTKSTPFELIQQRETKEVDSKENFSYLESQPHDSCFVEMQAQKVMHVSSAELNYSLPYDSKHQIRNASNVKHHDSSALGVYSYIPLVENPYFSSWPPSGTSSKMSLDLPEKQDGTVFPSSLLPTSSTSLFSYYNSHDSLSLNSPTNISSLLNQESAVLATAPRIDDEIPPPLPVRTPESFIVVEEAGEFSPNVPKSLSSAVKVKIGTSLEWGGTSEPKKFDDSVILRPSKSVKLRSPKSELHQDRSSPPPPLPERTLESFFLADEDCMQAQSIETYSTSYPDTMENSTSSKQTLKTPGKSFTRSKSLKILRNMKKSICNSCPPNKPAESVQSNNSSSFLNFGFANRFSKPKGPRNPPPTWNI
Outline: as §1

PP1 = conditions: biochemical assays; cited from earlier work
Jurkat T cells = assay: TCR-mediated tyrosine phosphorylation in Jurkat T cells; type: cell-based; conditions: 2 h pretreatment (2 µM; TTN 2–4 µM), 10 µg/mL anti-CD3
[1] = test system: SHP2/E76K-expressing hematopoietic progenitors; type: cell-based; conditions: 2 µM for 24 hours, GM-CSF 1 ng/mL, [3H] thymidine
Outline: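 Transduced, EGFP-sorted bone marrow low-density mononuclear cells (empty vector, wild-type SHP2 or SHP2/E76K) were serum- and growth factor-starved for 6 h. They were then cultured in complete medium with GM-CSF 1 ng/mL, with DMSO or 2 µM test compound, for 24 h. Cells were pulsed with [3H]thymidine to measure proliferation. Two independent experiments, cultures in triplicate.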

human primary T-cell = conditions: ref Shim et al., 2002; cited from earlier work
PTP1B = molecular target: T3, PTP1B (Homo sapiens, UniProt P18031); assay: PTP-catalyzed pNPP hydrolysis, PTP1B; type: biochemical
T3 sequence (P18031 1-435): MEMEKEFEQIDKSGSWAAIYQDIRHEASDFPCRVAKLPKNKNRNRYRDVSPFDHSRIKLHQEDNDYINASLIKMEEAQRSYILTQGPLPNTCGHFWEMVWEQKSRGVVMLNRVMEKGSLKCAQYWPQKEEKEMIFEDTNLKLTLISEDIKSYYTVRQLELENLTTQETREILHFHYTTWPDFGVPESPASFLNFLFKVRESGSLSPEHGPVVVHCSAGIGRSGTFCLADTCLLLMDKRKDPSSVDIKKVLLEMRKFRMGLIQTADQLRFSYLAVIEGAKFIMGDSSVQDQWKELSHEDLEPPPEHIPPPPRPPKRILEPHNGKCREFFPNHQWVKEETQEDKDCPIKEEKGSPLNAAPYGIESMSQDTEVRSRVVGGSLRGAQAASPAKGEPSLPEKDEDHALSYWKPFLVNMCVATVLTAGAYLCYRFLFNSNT
Outline: as §1

PP2A = conditions: biochemical assays; cited from earlier work

Sequence of PTPα (P18433 20-802): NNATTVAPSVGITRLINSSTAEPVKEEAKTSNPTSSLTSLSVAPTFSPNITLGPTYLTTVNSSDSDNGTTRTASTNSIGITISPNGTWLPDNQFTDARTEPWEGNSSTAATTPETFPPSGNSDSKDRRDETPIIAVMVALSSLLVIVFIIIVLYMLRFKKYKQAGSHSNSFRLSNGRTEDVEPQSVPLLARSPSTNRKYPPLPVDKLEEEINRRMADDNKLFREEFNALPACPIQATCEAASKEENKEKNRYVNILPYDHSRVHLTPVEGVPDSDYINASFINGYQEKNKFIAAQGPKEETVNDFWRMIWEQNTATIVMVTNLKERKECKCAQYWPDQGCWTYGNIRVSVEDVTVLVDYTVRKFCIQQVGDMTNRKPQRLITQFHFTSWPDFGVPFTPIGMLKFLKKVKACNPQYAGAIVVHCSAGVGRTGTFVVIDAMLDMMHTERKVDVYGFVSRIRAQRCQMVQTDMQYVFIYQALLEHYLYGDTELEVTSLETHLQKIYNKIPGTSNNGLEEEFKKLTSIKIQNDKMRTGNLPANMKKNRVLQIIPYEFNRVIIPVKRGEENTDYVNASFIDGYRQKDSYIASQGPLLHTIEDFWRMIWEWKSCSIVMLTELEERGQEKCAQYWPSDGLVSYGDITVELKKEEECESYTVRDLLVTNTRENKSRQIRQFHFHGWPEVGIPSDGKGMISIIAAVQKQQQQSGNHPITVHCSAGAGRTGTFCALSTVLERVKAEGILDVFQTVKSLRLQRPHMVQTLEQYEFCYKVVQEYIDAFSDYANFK

C=C/C(=C/C(=O)C[C@H](C)C[C@@H](C)CC[C@H](O)[C@H](C)C(=O)C[C@@H](O)[C@H](C)[C@@H](C)OC(=O)C[C@@H](O)C1=C(C)C(=O)OC1=O)CC [TTN, tautomycetin]
IC50 (SHP2): 2.9 ± 0.2 µM | Ki (SHP2): 1.6 ± 0.1 µM | reduction of SHP2 activity (SHP2; 10 µM compound, pNPP, pH 7, 25 °C): 80–90% | preference for SHP2 over all PTPs examined (SHP2; from IC50 values): ≥ 5 fold | mode of SHP2 inhibition (SHP2; pNPP hydrolysis, 25 °C, pH 7.0): competitive inhibitors | IC50 (PTPα): > 50 µM | inhibition of the rest of the PTP panel (other than SHP2) (panel of PTPs): < 30% | IC50 (Lyp): 20 ± 2 µM | inhibition of PP1 (PP1): low nM range | effect on TCR-mediated tyrosine phosphorylation (Jurkat T cells): efficiently attenuated | effect on proliferation of SHP2/E76K-expressing progenitors [1]: effectively reduced | concentration inhibiting human primary T-cell tyrosine phosphorylation (human primary T-cell): 1 µg/mL and 1.65 µM | IC50 (PTP1B): 41.2 ± 4.4 µM | inhibition of PP2A (PP2A): low nM range
